Measurements: ChEMBL document CHEMBL1156686, “Xanthine oxidase-activated prodrugs of thymidine phosphorylase inhibitors” (Eur J Med Chem, 2008)
The source made the active and inactive calls. The calls are words filed in the database; no cut-off is given here.

Columns and labels:
[1] = target: Thymidine phosphorylase (Escherichia coli K-12) (UniProt P07650); assay: Inhibition of Escherichia coli thymidine phosphorylase at 106.3 to 212.6 uM
Method in brief: (§1)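 Recombinant E. coli TP (0.00883 U per 0.2 ml) added to start a continuous spectrophotometric assay. Mix: 0.13 mM 5-nitro-2'-deoxyuridine substrate in 0.1 M potassium phosphate, pH 7.4, 25 °C, read at 355 nm in a microplate. Initial velocity compared with the mean of at least two no-inhibitor controls. Where derived, IC50 used at least five concentrations spanning the value.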

[2] = target: Thymidine phosphorylase (Escherichia coli K-12) (UniProt P07650); assay: Inhibition of Escherichia coli thymidine phosphorylase at 66 uM; method in brief: as §1
[3] = target: Thymidine phosphorylase (Escherichia coli K-12) (UniProt P07650); assay: Inhibition of Escherichia coli thymidine phosphorylase at 158 uM; method in brief: as §1
[4] = target: Thymidine phosphorylase (Escherichia coli K-12) (UniProt P07650); assay: Inhibition of Escherichia coli thymidine phosphorylase at 103.6 to 207.2 uM; method in brief: as §1
[5] = target: Thymidine phosphorylase (Escherichia coli K-12) (UniProt P07650); assay: Inhibition of Escherichia coli thymidine phosphorylase at 68.4 to 136.9 uM; method in brief: as §1
[6] = target: Thymidine phosphorylase (Escherichia coli K-12) (UniProt P07650); assay: Inhibition of Escherichia coli thymidine phosphorylase at 163 uM; method in brief: as §1
[7] = target: Thymidine phosphorylase (Escherichia coli K-12) (UniProt P07650); assay: Inhibition of Escherichia coli thymidine phosphorylase at 47.2 uM
Method in brief: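 Recombinant E. coli TP; continuous spectrophotometric assay at 355 nm, 25 °C, 0.2 ml. Contains 0.13 mM 5-nitro-2'-deoxyuridine substrate in 0.1 M potassium phosphate pH 7.4. Reaction started with TP (0.00883 U/0.2 ml). Inhibitor added from stock. Initial velocity compared with the mean of at least two no-inhibitor controls.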

[8] = target: T1, Thymidine phosphorylase (Homo sapiens) (UniProt P19971); assay: Inhibition of human recombinant thymidine phosphorylase at 62.3 uM
T1 sequence (whole entry): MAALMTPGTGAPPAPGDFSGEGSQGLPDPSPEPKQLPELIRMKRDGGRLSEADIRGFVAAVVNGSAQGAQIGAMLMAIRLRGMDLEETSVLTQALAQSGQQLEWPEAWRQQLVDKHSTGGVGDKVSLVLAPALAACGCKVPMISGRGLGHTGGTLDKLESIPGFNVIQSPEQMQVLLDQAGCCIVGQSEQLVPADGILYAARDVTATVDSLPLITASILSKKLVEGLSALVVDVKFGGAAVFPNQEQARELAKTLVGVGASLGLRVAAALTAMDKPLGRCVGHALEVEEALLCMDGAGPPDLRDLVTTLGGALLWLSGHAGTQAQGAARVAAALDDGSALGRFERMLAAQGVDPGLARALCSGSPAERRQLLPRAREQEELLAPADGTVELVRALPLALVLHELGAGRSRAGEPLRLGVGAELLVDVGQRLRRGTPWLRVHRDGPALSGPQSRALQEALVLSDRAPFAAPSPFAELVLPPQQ
Method in brief: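 Recombinant human TP expressed in V79 Chinese hamster cells; continuous spectrophotometric assay at 355 nm, 25 °C. Uses 0.33 mM 5-nitro-2'-deoxyuridine substrate in 0.1 M potassium phosphate pH 7.4. Reaction started by adding enzyme. Inhibition taken from initial velocity relative to the mean of at least two no-inhibitor controls.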

[9] = target: Thymidine phosphorylase (Escherichia coli K-12) (UniProt P07650); assay: Inhibition of Escherichia coli thymidine phosphorylase at 73.7 to 147.7 uM; method in brief: as §1
[10] = target: Thymidine phosphorylase (Escherichia coli K-12) (UniProt P07650); assay: Inhibition of Escherichia coli thymidine phosphorylase at 45 uM; method in brief: as §1
[11] = target: Thymidine phosphorylase (Escherichia coli K-12) (UniProt P07650); assay: Inhibition of Escherichia coli thymidine phosphorylase at 74 to 148 uM; method in brief: as §1

Chain of Thymidine phosphorylase (Escherichia coli K-12) (P07650 whole entry, looked up): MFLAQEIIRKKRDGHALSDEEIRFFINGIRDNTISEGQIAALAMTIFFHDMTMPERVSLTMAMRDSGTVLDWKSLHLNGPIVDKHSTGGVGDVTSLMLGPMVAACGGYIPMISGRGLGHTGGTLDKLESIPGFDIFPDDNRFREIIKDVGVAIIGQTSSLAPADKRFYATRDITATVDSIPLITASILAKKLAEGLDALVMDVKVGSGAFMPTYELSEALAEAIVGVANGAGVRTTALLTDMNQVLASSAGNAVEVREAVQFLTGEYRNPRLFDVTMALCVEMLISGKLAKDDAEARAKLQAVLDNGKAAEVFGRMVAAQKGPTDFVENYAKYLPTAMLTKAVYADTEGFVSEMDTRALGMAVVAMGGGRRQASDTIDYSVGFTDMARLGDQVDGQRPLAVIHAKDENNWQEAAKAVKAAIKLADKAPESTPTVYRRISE

Nc1ncncc1Br
Activity [1]: inactive

Cc1nc[nH]c(=O)c1Cl
Activity [2]: inactive

O=c1[nH]c(=O)c2nc[nH]c2[nH]1
Activity [3]: inactive

O=c1[nH]cnc2[nH]ccc12
Activity [4]: inactive

Nc1[nH]c(=O)ncc1Br
Activity [5]: inactive

O=c1nccc2[nH]ccn12
Activity [6]: inactive

N=C1CCCN1Cc1nc[nH]c(=O)c1Cl
Activity [7]: inactive | Activity [8]: inactive

Nc1nc[nH]c(=O)c1Br
Activity [9]: inactive

O=c1[nH]c(=S)[nH]c2[nH]ccc12
Activity [10]: inactive

O=c1ncc2cc[nH]c2[nH]1
Activity [11]: inactive
